Calb FLC – affects C. albicans growth with fluconazole; C. albicans CaCi-2 (fluconazole-resistant clinical isolate) + fluconazole, Alamar Blue growth, 48 h; growth inhibition, % (test concentration not listed); actives 0.57% (n = 300,000); AID 1979;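 active means growth inhibition above about 58% in most replicates, limit read from the data, passing the limit was not always enough; inconclusive means exactly half the replicates above a set limit; inactive means most replicates below a set limit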;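 further: all wells also contain fluconazole at 8 µg/ml as a sub-toxic cotreatment; 0% = median of DMSO wells and 100% = median of geldanamycin control wells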
Beta cell apopt – blocks beta cell apoptosis; AID 435005; protection from apoptosis, % (test concentration not listed); actives 0.8% (n = 300,000); INS-1E cytokine-induced death, ATP luminescence, 48 h; percent of positive-control rescue, neutral wells zero;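 active means Every replicate reaches about 75%, or at least half do and their mean reaches it too, limit read from the data; inconclusive means At least half of replicates reach the limit but their mean does not; inactive means Under half of replicates reach the limit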;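 further: 0% = cytokine-treated negative control wells and 100% = positive control rescue; higher means more ATP so stronger rescue from cytokine killing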
A1 inh – inhibitors of the anti-apoptotic protein A1, read as caspase activation; MEF A1-2A-BIM cells, Caspase-Glo 3/7 luminescence, 3 h; percent of clofoctol response, vehicle zero; caspase activation, % (concentration not given with the values); actives 0.066% (n = 330,000); AID 2462;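 active means over half of replicate activation scores above 10%, or exactly half above 10 with the replicate mean above 10; inconclusive means replicate mean below 10 yet half the replicates above 10; inactive means over half of replicates below 10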
CSC inhib – cancer stem cell inhibition | inhibition, % at 7.5 µM | cancer stem cell-like cells viability, luminescence | AID 2717 | actives 1.1% (n = 300,000); in the data active means inhibition above about 75%; inconclusive means no clear call, values can overlap the other calls; tested in HMLE shEcad cells
T cruzi repl – blocks replication of Trypanosoma cruzi; actives 1.4% (n = 300,000); T. cruzi beta-gal in NIH3T3, luminescence, 90 h; inhibition, % (concentration not given with the values);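 active means mean inhibition across valid replicates above about 55%, limit read from the data; inconclusive means mean below that limit but half or more replicates reach it; inactive means mean below it, under half of replicates reach it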;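 further: signal also drops with host cell toxicity which is not excluded here; 0% = plate median of DMSO wells and 100% = zero luminescence signal; higher percent means less beta-gal luminescence so fewer parasites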
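compound dosing = single 50 nL compound addition per well in DMSO | material = NIH/3T3 host cells with β-galactosidase reporter T. cruzi | input = 5,000 host fibroblasts per well | timing = ≥90 h infection period, 3 h prior cell attachment | read-out basis = percent inhibition of parasite-derived β-gal signal | detection = GalScreen β-gal luminescence, detergent lysis, 60 min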
TAG inh – inhibitors of triacylglycerol accumulation; H9c2 cells, Nile Red lipid (TAG) fluorescence; cells loaded with 200 µM oleic acid; AID 651582; inhibition, % at 12.5 µM; actives 0.66% (n = 230,000);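 active means pattern-corrected inhibition of lipid staining of at least 50% with the nuclear-stain viability signal not falling by more than 50%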;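 further: 0% = DMSO wells and 100% = triacsin C control wells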
* = called active by the depositor; u = inconclusive; x = not tested or not shown. Only some compounds are listed: those with a hit (about 3.1% of all), similar ones and a draw of the others.

SMILES	Calb FLC	Beta cell apopt	A1 inh	CSC inhib	T cruzi repl	TAG inh
N#C/C(=C\C=C\c1ccccc1)C(=O)Nc1ccccc1	22	11	1	10	8	x
COc1ccc(/C(C)=N/Nc2nc(C)cc(-c3ccccc3)n2)cc1	-17	83*	0	5	42	40
O=[N+]([O-])c1nn(-c2ccc3c(c2)OCCO3)n(O)c1=NCCC1=CCCCC1	-4	-12	1	u	94*	-11
CC(=O)c1cc(C(=O)N2CCc3c([nH]c4ccccc34)C2C2CCCCC2)[nH]n1 (stereo unspecified)	91*	5	1	-5	-5	10
C/C(=N\NC(=O)c1nnn(-c2nonc2N)c1CN(C)c1ccccc1)c1ccccn1	x	86*	0	105*	31	x
CN1CC2([N+](=O)[O-])CC=C(Oc3ccccc3)C([N+](=O)[O-])(C1)C2 (stereo unspecified)	-1	-5	0	-10	3	-28
O=c1[nH]c(=S)[nH]nc1Cc1ccc(Cl)c(Cl)c1	91*	-2	0	7	2	x
Cc1cc(OCCCn2ccnc2)cc(C)c1Cl	-19	-8	-1	9	59*	x
COc1cccc(-c2c(C(=O)O)cc(O)c3ccc(OC)cc23)c1	x	x	x	x	x	12
COc1ccc(/C=C2\CN(Cc3ccccc3)C/C(=C\c3ccc(OC)cc3)C2=O)cc1	x	-5	1	67	x	-7
Cc1cccc(N(Cc2ccccc2)C(=O)CCl)c1	10	x	x	x	72*	68*
COc1ccc(-n2c(-c3ccc(Cl)cc3)c[n+]3c2CCCCC3)cc1	8	125*	0	20	54	-1
CCCn1c(=O)c(C(=O)NNS(=O)(=O)c2ccc(Cl)cc2)c(O)c2ccccc21	0	-4	1	86*	-2	x
O=C1COc2ccc(NC(=O)c3ccccc3C(=O)O)cc2N1	11	-3	-1	-4	-1	x
O=C(NNC(=O)c1ccccc1C(F)(F)F)c1csc(N2CCOCC2)n1	-4	-20	1	-7	-7	8
COC(=O)[C@@]12CCCCN1[C@H](c1ccc(-c3cccc(Cl)c3)c(OC)c1)[C@@H]1C(=O)N(C)C(=O)[C@@H]12	11	18	-1	10	56*	8
C=CCc1c(C)nc(C)nc1N/N=C/c1ccc(N(C)C)cc1	3	100*	2	9	-26	x
Cc1cc(C)c(C)c(C(=O)COC(=O)CNC(=O)CNC(=O)c2ccco2)c1C	-4	0	0	6	-19	x
COc1ccc(NC(=O)CSc2nnc(Cc3ccc(C)cc3)c(=O)n2N)cc1OC	0	x	0	-9	7	37
CC(NC(=O)C1CCN(C(=O)Nc2ccccc2)CC1)c1ccccc1Cl (stereo unspecified)	x	5	-1	x	x	0
Cc1ccc(CNC(=O)CN2C(=O)COc3ccc(C)cc32)cc1	-25	-3	1	-9	-2	x
C(=N\Nc1nc(-c2ccccn2)nc2ccccc12)/c1ccccc1	3	92*	-2	83*	33	x
CCNC1=C(Cl)C(=O)c2ccccc2C1=O	-15	55	1	-7	-14	62*
COc1ccc(N2C(=NC(=O)C3CC3)SC3CS(=O)(=O)CC32)cc1Cl (stereo unspecified)	x	-3	1	-9	-9	x
CN(C(=O)CSc1nc(-c2cccs2)nc2ccccc12)C1CCS(=O)(=O)C1 (stereo unspecified)	x	3	1	-13	x	7
SMILES	Calb FLC	Beta cell apopt	A1 inh	CSC inhib	T cruzi repl	TAG inh
O=C(N/N=C/c1ccncc1)c1ccccc1OCc1ccc(Br)cc1	12	8	0	49	71*	16
C=C1C(=O)O[C@@H]2C[C@@H](C)[C@@H]3C=CC(=O)[C@@]3(C)[C@@H](OC(C)=O)[C@H]12	-2	136*	3	85*	u	x
COC(=O)Nc1ccc(S(=O)(=O)N2CCCc3ccccc32)cc1	24	27	1	80*	-73	x
Oc1ccc(-c2csc(Nc3ncccn3)n2)c(O)c1	21	x	-1	-2	27	2
C#CCOCCOCCOCCNc1nc(N2CCN(C(=O)CCCCCCCCCCNC(=O)Cn3cc(C[C@@H](C)O)nn3)CC2)nc(N2CCN(C(=O)CCCCCCCCCCNC(=O)[C@@H]([C@H](C)O)n3cc(C)nn3)CC2)n1	x	52	0	158*	x	-32
O=C(NCCCn1ccnc1)c1ccc(-c2ccccc2)cc1	-6	97*	1	-15	-19	x
COc1ccc(N(CC(=O)NCCC2=CCCCC2)S(=O)(=O)c2ccccc2)cc1OC	6	1	0	-8	60*	3
COc1ccc(NC(=O)c2cccs2)cn1	2	-3	-2	-1	4	-11
CCN(CC)S(=O)(=O)c1cccc(NC(=O)Nc2cccc(C(F)(F)F)c2)c1	-5	112*	0	103*	42	x
COc1ccc(-c2ccnc(SCC(=O)c3ccc(OC)c(OC)c3)n2)cc1	-4	1	0	-7	21	x
COc1cc(NC(=S)N2CCc3ccccc3C2)cc(OC)c1	15	0	0	-11	-9	14
COCCCN(C(=O)c1cc(C)oc1C)c1c(N)n(CC(C)C)c(=O)[nH]c1=O	x	3	1	-17	x	-6
Cc1ccc(C)c(OCCCCCn2ccnc2)c1	-30	5	2	49	72*	x
COc1ccc(NS(=O)(=O)c2ccc(N3CCCCC3)c(N)c2)cc1	x	102*	-1	21	x	-25
OCCn1cnc2c(SCc3ccccc3)ncnc21	x	x	x	x	x	9
COc1ccc(-c2c[n+]3c(n2-c2c(C)n(C)n(-c4ccccc4)c2=O)CCCCC3)cc1	-31	-4	1	-9	-28	2
FC(F)Oc1ccc(-n2cc(-c3ccc(Cl)cc3)[n+]3c2CCCCC3)cc1	-34	14	-1	-6	25	-24
O=C(Oc1c(CN2CCOCC2)cc(Cl)c2cccnc12)c1ccccc1F	102*	63	0	22	74*	113
O=[N+]([O-])c1ccc(Cl)c2cccnc12	u	3	0	-16	-9	-14
CCCn1c(SCC#N)nc2c(c1=O)C1(CCCC1)Cc1ccccc1-2	1	9	0	127*	23	-4
O=C(c1cc(-c2ccccc2Cl)nc2ccccc12)N1CCN(c2ccccn2)CC1	x	98*	1	9	x	-10
N#CCSc1n[nH]c2nc3c(c(=O)n12)C1(CCCC1)Cc1ccccc1-3	73	-9	1	22	-4	x
COCCN(C(=O)COC(=O)C1(C)CC1(Cl)Cl)c1c(N)n(Cc2ccccc2)c(=O)[nH]c1=O (stereo unspecified)	4	-1	0	x	3	19
